# Assay results gathered from unrelated publications.
# Each line is one published result; the experiments were not run side by side.
# Target: Platelet-derived growth factor receptor beta (PDGFRB, Homo sapiens, UniProt P09619)
Compound,test,setting,measurement,value
O=C(Nc1ccc(Oc2ccc(F)cc2)cc1)N1CCc2ncccc2[C@H]1c1ccc(F)cc1,"cell-free assay, competition with immobilised ligand",1 µM,remaining binding,100%
Cc1cc(NC(=O)c2cccc3cc(-c4cccc5[nH]nc(N)c45)ccc23)ccc1F,"enzyme activity, inhibitor",0.1 µM,activity vs control,101%
Oc1cccc(-c2nc(N3CCOCC3)c3oc4ncccc4c3n2)c1,cell-free assay,0.5 µM,remaining signal,99.2%
COc1cc2ncnc(Nc3ccc(Oc4ccccc4)c(C)c3C)c2cc1OC,"enzyme activity, inhibitor",1 µM,inhibition,6%
CC(C)c1ccc(NC(=O)c2cccs2)c(-c2nc3ccccc3[nH]c2=O)c1,"enzyme activity, inhibitor",1 µM,activity vs control,105%
CC(C)(C)c1nc2c(s1)c1nc(N)ncc1c1ccc(NS(=O)(=O)c3c(F)cccc3F)c(F)c12,"enzyme activity, inhibitor, radiometric",1 µM,remaining activity,105%
CNC(=O)c1cc(Oc2ccc(NC(=O)Nc3ccc(Cl)c(C(F)(F)F)c3)cc2)ccn1,cell-free assay,0.5 µM,remaining signal,12%
O=C(CSc1nc2nccnc2c(=O)n1CCc1ccccc1)Nc1nccs1,"enzyme activity, inhibitor",10 µM,inhibition,2%
NS(=O)(=O)c1cc(NC(=O)Cc2ccccc2)ccc1Oc1cccc(Cl)c1,"cell-free assay, competition with immobilised ligand",1 µM,remaining binding,76%
Cc1[nH]c(/C=C2\C(=O)Nc3ccc(F)cc32)c(C)c1C(=O)N[C@H]1CCN(C(=O)N(C)C)C1,"enzyme activity, inhibitor",1 µM,remaining activity,18%
O=C(Nc1cnn(-c2csc(C(=O)NC3COC3)c2)c1)Nc1ccccc1Cl,"enzyme activity, inhibitor",5 µM,remaining activity,107%
CCCOc1ccc([C@@H]2[C@@H](C(=O)O)[C@H](c3ccc4c(c3)OCO4)CN2CC(=O)Nc2c(CC)cccc2CC)cc1,"cell-free assay, competition with immobilised ligand",1 µM,remaining binding,100%
Cc1ccc(Nc2nccc(N(C)c3ccc4c(C)n(C)nc4c3)n2)cc1S(N)(=O)=O,"enzyme activity, inhibitor",0.3 µM,inhibition,64%
O=c1nc(-c2ccccn2)sc2ccccc12,"cell-free assay, competition with immobilised ligand",1 µM,remaining binding,83%
Cc1cnc(NC2CCOCC2)nc1-n1cnc(C(=O)NC(CN)c2cc(F)cc(Cl)c2)c1 (centres unmarked),"enzyme activity, inhibitor, radiometric",1 µM,remaining activity,92%
O=c1cc(-c2cccc3c2Sc2ccccc2S3)oc(N2CCOCC2)c1,"enzyme activity, inhibitor",0.5 µM,remaining activity,102%
CCCS(=O)(=O)Nc1ccc(F)c(C(=O)c2c[nH]c3ncc(-c4ccc(Cl)cc4)cc23)c1F,"enzyme activity, inhibitor",1 µM,inhibition,< 20%
O=C(Nc1cccnn1)N1CCC(=Cc2cccc(Oc3ccc(C(F)(F)F)cn3)c2)CC1,"cell-free assay, competition with immobilised ligand",1 µM,remaining binding,97%
O=C1NC(=O)c2cc(Nc3ccc(F)cc3)c(Nc3ccc(F)cc3)cc21,cell-free assay,0.5 µM,remaining signal,93.9%
Cc1ccc(C(=O)NCc2ccsc2)cc1C#Cc1cn(C(C)C)c2ncnc(N)c12,"enzyme activity, inhibitor",1 µM,activity vs control,20%
COc1cccc(CNC(=O)c2nc3scc(COCc4ccc(C(=O)O)cc4)c3c(=O)[nH]2)c1,"cell-free assay, competition with immobilised ligand",1 µM,remaining binding,99%
CC/C(=N\NC(=O)NCc1cccc(O)c1)c1ccc(O)c(C)c1O,"enzyme activity, inhibitor",0.1 µM,inhibition,4.5%
CCN(CC)CCNC(=O)c1c(C)[nH]c(/C=C2\C(=O)Nc3ccc(F)cc32)c1C,cell-free assay,0.5 µM,remaining signal,17.6%
Fc1cccc(-n2cnc3c(NCc4nc5c(F)c(F)ccc5[nH]4)nc(N4CCOCC4)nc32)c1,"binding, competition with immobilised ligand",10 µM,binding vs control,91%
COc1cc2c(cc1OC)-c1[nH]nc(Nc3cccc(F)c3)c1C2,cell-free assay,0.5 µM,remaining signal,45.3%
CC(C)(O)c1cncc(-c2nc3ccc(F)cc3n2C2CC2)c1,"cell-free assay, competition with immobilised ligand",1 µM,remaining binding,100%
COc1cc(Cl)c(C(=O)N[C@@H](CN[C@H]2CC[C@@H](N)CC2)Cc2ccc(C#N)cc2)cc1-c1ccc(CN[C@H](C)c2ccc(C)cc2)o1,"enzyme activity, inhibitor",1 µM,remaining activity,95%
Cn1nc(C(=O)NCc2ccc(C(=O)O)cc2)cc1-c1ccc2[nH]ccc2c1,"cell-free assay, competition with immobilised ligand",0.1 µM,remaining binding,96%
CCN(CC)CCNC(=O)c1c(C)[nH]c(/C=C2\C(=O)Nc3ccc(Cl)cc32)c1C,"enzyme activity, inhibitor",0.5 µM,remaining activity,9.28%
